pIC50: −log10 of the molar value. The source made the active and inactive calls. The calls are words filed in the database; no cut-off is given here.
Experiments:
[1] = species: Rattus norvegicus; assay: Ability to displace 7.0 nM [3H]-PCP binding to rat brain homogenate relative to PCP
Outline: (§1)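 Freshly prepared rat brain homogenate aliquots incubated 45 min at 4 °C with 7.0 nM [3H]PCP; bound radioligand measured by filtration. Displacement curve for each analogue fitted visually from a log-probit plot to give IC50. PCP run as standard in each assay, and each analogue's IC50 compared with it.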

[2] = system: Rattus norvegicus; assay: Relative potency in the rat discriminative stimulus assay, expressed as mg of PCP (= 1.0 mg of compound); Did not generalize to PCP, No activity seen at doses of <=56 mg/Kg; type: functional, organism-based
Outline: (§2)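 Male Fischer-derived CDF rats trained to discriminate PCP (3.0 mg/kg ip, 30 min before session) from saline in a two-choice, discrete-trial avoidance task. In tests, generalization counted if the group averaged ≥90% of 20 trials on the PCP lever. Relative potency versus PCP derived by standard bioassay statistics.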

[3] = species: Rattus norvegicus; assay: Relative potency in the rat discriminative stimulus assay, expressed as mg of PCP (= 1.0 mg of compound); type: functional; outline: as §2
[4] = system: Rattus norvegicus; assay: Relative potency in the rat discriminative stimulus assay, expressed as mg of PCP (= 1.0 mg of compound); Did not generalize to PCP, Produced CNS depression at 56 mg/Kg; type: functional, organism-based
[5] = species: Rattus norvegicus; assay: Inhibitory concentration for [3H]PCP binding to rat brain homogenate relative to PCP; outline: as §1
[6] = species: Rattus norvegicus; assay: Ability to displace 7.0 nM [3H]PCP binding to rat brain homogenate relative to PCP (IC50= 270 nM); outline: as §1
[7] = system: Rattus norvegicus; assay: Relative potency in the rat discriminative stimulus assay, expressed as mg of PCP (= 1.0 mg of compound); Did not generalize to PCP, Tonic seizures was observed at 56 mg/Kg; type: functional, organism-based; outline: as §2

With `c1ccc(C2(N3CCCCC3)CC2)cc1` the Relative potency [1] was 0.07 and the Relative potency [2] was “inactive”.

For `Cl.c1ccc(C2(N3CCCCC3)CCCCCC2)cc1`, the Relative potency [3] was 0.06 and the Relative potency [1] was 0.23.

For `c1ccc(CN2CCCCC2)cc1`, the Relative potency [4] was “inactive” and the Relative potency [1] was 0.02.

In the case of `Cl.c1ccc(C2(N3CCCCC3)CCC2)cc1`, the Relative potency [3] was 0.19 and the Relative potency [1] was 0.08.

`Cl.c1ccc(C2(N3CCCCC3)CCCCC2)cc1` [PHENCYCLIDINE HYDROCHLORIDE] gave a Relative potency [3] of 1, a pIC50 [5] of 6.57 and a Relative potency [6] of 1.

In the case of `c1ccc(C2(N3CCCCC3)CCCCCCC2)cc1`, the Relative potency [7] was “inactive” and the Relative potency [1] was 0.72.

With `Cl.c1ccc(C2(N3CCCCC3)CCCC2)cc1` the Relative potency [3] was 0.37 and the Relative potency [1] was 0.12.

— ChEMBL document CHEMBL1121756, “Structure-activity relationships of the cycloalkyl ring of phencyclidine” (J Med Chem, 1981)
